# Only a selection was taken, and hits are over-represented in it overall.
# CHOP UPR activ: apoptotic UPR (CHOP) activation; activation, % at 10 µM; CHO-CHOP luciferase reporter, luminescence; percent of tunicamycin response over DMSO baseline; hit rate 0.34% among 330,000;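 active means at 10 µM dose, activation of 40% or more, normalized to positive control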;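 further: 100% = tunicamycin at 10 µg/mL and 0% = DMSO alone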
#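 assay system = CHO CHOP reporter cells | amount = 500 CHO-CHOP cells per well | buffer or medium = F12 with 10% FBS | incubation = 16-18 h cell attachment, then 6 h compound exposure, 37 °C | detection = luminescence read with Steady-Glo | read-out = percent activation relative to tunicamycin control | controls = tunicamycin high control, DMSO low control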
# CHOP inh: CHOP inhibition in unfolded protein response. hit rate 3.8% among 220,000. CHO-K1 CHOP-promoter luciferase, tunicamycin-induced, 15-18 h. inhibition, % at 10 µM;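 active means compounds that reduced the stress-induced luciferase reporter signal by more than about 70% of percent inhibition, limit read from the data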;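 further: 0% = tunicamycin plus vehicle and 100% = wells without tunicamycin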
# iPSC survival up: enhancers of human iPSC single-cell survival; hiPSC single-cell survival, ATPlite luminescence; 100% = ROCK inhibitor wells, 0% = DMSO; survival enhancement, % at 20 µM; hit rate 0.044% among 360,000; AID 602274; in the data active means survival enhancement above about 18%;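 further: cells exposed to compounds for 16 hours before the ATP read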
# UPR XBP1 act: activators of adaptive arm of unfolded protein response (XBP1). CHO-XBP1 luciferase reporter, IRE1-XBP1 UPR activation, luminescence; percent of tunicamycin response, DMSO as zero. activation, % at 20 µM. AID 463104. hit rate 0.33% among 330,000;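 active means versus positive control, 20 µM dose yields 30% or more activation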;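 further: 100% = tunicamycin at 10 µg/mL and 0% = DMSO only wells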
#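 incubation = overnight seeding at 37 °C, 6 h compound treatment at 37 °C | assay system = CHO-XBP1 cells stably carrying IRE1-XBP1-driven luciferase reporter | input = 1000 cells per well | detection = luciferase luminescence | dosing = single point, 20 µM final compound, 1% DMSO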
# Cardio protect: myocardial damage modulation in H9c2 cells; H9c2 cardiomyocytes, H2O2 injury protection, ATPLite, 2 h; protection from H2O2 cell death, % at 20 µM; hit rate 0.63% among 360,000; AID 588492;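 active means compounds giving at least 50% protection of heart cells from peroxide-induced death in the single-dose screen, raw or plate-pattern-corrected value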;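 further: 0% = DMSO wells with peroxide and 100% = DMSO wells without peroxide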
# * hit, by the source's call; / = no result given.
SMILES,CHOP UPR activ,CHOP inh,iPSC survival up,UPR XBP1 act,Cardio protect
Cc1cc(NC(c2cccnc2)c2ccc3cccnc3c2O)no1 (stereo not given),-1.9,/,0.5,-7.0,56.9*
COc1ccc(N=Nc2cnc(C)nc2-c2ccccc2)cc1,0.2,72.7*,1.3,0.3,-4.2
CC(C)c1nc(N2CCN(C(=O)c3ccco3)CC2)c2c3c(sc2n1)CCCC3,3.9,73.8*,-1.5,-3.5,-9.6
CC(OC(=O)Cc1ccc(Br)cc1)C(=O)NC1CCCC1 (stereo not given),-0.9,/,-3.3,0.2,-0.7
CCCCc1c(-c2ccccc2F)ncn1CCc1ccccc1OC,/,/,0.6,/,/
O=C(O)c1nn(CC(=O)N2CCN(c3ccccc3)CC2)c(=O)c2ccccc12,-0.5,/,0.0,0.5,66.3*
COc1cc(C(=O)Nc2ccccn2)cc(OC)c1OC,4.3,32.4,-3.3,-1.7,12.7
COC(=O)Nc1ccc(S(=O)(=O)Nc2ccc(O)cc2)cc1,-1.0,77.6*,0.9,-4.1,-10.9
CNc1ncnc2c1cnn2C1CCCCO1 (stereo not given),/,/,4.5,/,1.4
CC(NC(=O)c1ccc(Cl)c(S(=O)(=O)NC2CC2)c1)c1ccco1 (stereo not given),/,/,-2.2,/,-9.8
Cc1ccccc1Nc1ncnc2c1cnn2-c1ccccc1,4.9,72.5*,-1.0,4.3,-4.0
CC1=CC(C)(C)N(C(=O)C(C)N2C(=O)c3ccccc3C2=O)c2c(C)cc(C)cc21 (stereo not given),/,104.6*,/,/,/
O=C(O)c1ccccc1Nc1cc(Cl)c2nonc2c1[N+](=O)[O-],1.3,/,0.3,-0.3,13.6
O=C(Cn1cnc2ccccc2c1=O)Nc1nnc(SCc2ccc(Cl)cc2)s1,0.0,85.9*,-0.3,0.0,-2.2
CCN(C(=O)CSc1nnnn1C)C1CCS(=O)(=O)C1 (stereo not given),1.6,/,-0.3,-1.1,0.5
C/C(=N\NC(=O)CO/N=C(\C)c1cccs1)c1ccc(N)cc1,2.1,2.8,-0.5,0.0,-4.2
CCCCOCCCNC(=O)C[C@@H]1C[C@@]2(C(=O)OCC)CCC=C2N(Cc2ccc3c(c2)OCO3)C1=O,/,/,-0.5,/,/
CNC(=O)COC(=O)/C=C/c1cn(-c2ccccc2)nc1-c1ccc(C)o1,0.9,2.9,0.9,3.5,56.4*
Nc1ccc(-c2n[nH]c(=O)c3ccccc23)cc1N,-1.6,19.4,2.6,-2.9,79.5*
Cc1ccc(C(=O)Nc2nnc(COCCO)s2)cc1,/,/,4.3,/,-7.4
CCOC(=O)c1c(C)nc2cc(C)ccn12,1.6,2.8,2.8,2.5,3.0
Cc1ccc(/C(O)=C/C(=O)C(=O)NNC(=O)C(O)(c2ccccc2)c2ccccc2)cc1,0.3,85.0*,1.4,-5.0,26.8
O=C(Nc1cccc([N+](=O)[O-])c1)c1cc2ccccc2cc1O,26.1,85.9*,-0.6,5.0,-16.3
COc1ccc(Cl)cc1Nc1nc(-c2sc(NC(=O)c3ccco3)nc2C)cs1,0.8,39.1,1.3,-2.4,6.1
CC(=O)N1CCN(C(=O)c2cccc(S(=O)(=O)N3CCN(c4ccccc4)CC3)c2)CC1,-0.6,/,-2.7,0.7,-6.1
SMILES,CHOP UPR activ,CHOP inh,iPSC survival up,UPR XBP1 act,Cardio protect
O=c1cc(O)cc(/C=C/c2ccc(O)c(O)c2)o1,/,9.9,/,/,/
O=C(NCCc1ccc(Cl)cc1)c1cccc(S(=O)(=O)N2CCCC2)c1,/,/,3.8,/,-6.1
CCCOc1ccc(-c2nnn(CC(=O)c3c[nH]c4ccccc34)n2)cc1,1.4,84.7*,3.3,-0.8,-4.7
Cc1ccc(-c2nn(-c3ccccc3)cc2CO)cc1,7.2,/,0.2,4.2,-5.6
COc1ccc(N(C(=O)c2cccnc2)S(=O)(=O)c2cccs2)cc1,1.6,27.0,0.2,-3.0,53.6*
C/C(=N\OCC(=O)N/N=C/c1ccc(C)cc1O)c1cccs1,1.2,-3.5,2.4,-2.9,63.8*
COc1ccc(-c2c(C(F)(F)F)oc3cc(OCC(=O)Nc4ccccc4C(F)(F)F)ccc3c2=O)cc1OC,/,91.2*,2.3,/,10.7
Cc1cc(NC(=O)C2CC(c3cccc(Br)c3)=NO2)no1 (stereo not given),-0.9,73.4*,0.7,0.3,5.8
Cc1cc(C)cc(NC(=O)c2nnn(Cc3cc(C)ccc3C)c2N)c1,1.3,92.9*,0.3,0.2,-25.9
COc1cc(NC(=O)Cn2ncc(Cl)c(Cl)c2=O)c(C)cc1[N+](=O)[O-],/,108.6*,-0.8,/,-26.3
CC(C)N1C(=O)S/C(=C/c2ccc3c(c2)n(C)c(=O)n3C)C1=O,3.6,-42.4,-2.4,11.0,62.6*
O=C(CCCc1ccccc1)c1ccc2c(c1)OCCO2,-9.5,88.9*,-6.4,-8.5,-25.2
Cc1ccc(C)c(Cn2nnc(C(=O)Nc3ccc4c(c3)OCCO4)c2N)c1,5.3,/,-0.4,0.3,-21.3
COc1ccc(CCNC(=O)C(=O)NCC2CCCN2S(=O)(=O)c2cc(C)ccc2C)cc1 (stereo not given),7.5,/,0.4,0.3,75.6*
CCc1ccc(-c2nc(CN3CCC(C(=O)N4CCN(c5ccccc5)CC4)CC3)c(C)o2)cc1,1.8,98.1*,-1.4,3.9,-16.8
CC(C)C(=O)NC(Nc1cc(C(F)(F)F)ccc1Cl)C(Cl)(Cl)Cl (stereo not given),0.6,72.1*,-1.1,1.2,-11.1
Cc1ccc2nc3n(c(=O)c2c1)-c1ccc(Cl)cc1C(=O)NC3CC(C)C (stereo not given),2.0,/,/,-2.3,/
CCOC(=O)c1c(N)sc(C(O)(C(F)(F)F)C(F)(F)F)c1-c1ccccc1,-0.3,104.7*,1.9,-0.6,3.7
CC(C)=CC(=O)NCCc1ccccc1,1.5,84.6*,-2.9,0.7,1.5
CC(C)(C)c1ccc(/C=N/Nc2ccc(C(=O)O)cc2)cc1,-8.7,83.5*,1.2,-4.5,4.4
COc1ccc(-c2csc(N(Cc3ccccc3)C(=O)COc3ccc(Cl)cc3)n2)cc1,1.4,91.3*,-0.4,0.7,-18.4
COc1ccc(NC(=O)CN(c2ccc(C(C)C)cc2)S(=O)(=O)c2c(C)noc2C)cc1OC,3.6,70.5*,-0.6,-0.6,-5.3
COc1ccc(-c2ccc(CN3C(C)C(=O)N(Cc4cn(CCC5OCCO5)nn4)CCS3(=O)=O)cc2)cc1 (stereo not given),/,/,3.2,/,-26.7
C[C@H](CO)N1C[C@H](C)[C@@H](CN(C)C(=O)NC2CCCCC2)Oc2ccc(NC(=O)Cc3ccccc3)cc2C1=O,1.0,/,-0.6,-1.9,-2.0
O=C(c1ccccc1F)N1CCN(c2ccccc2)CC1,-0.9,-6.5,-0.4,-2.7,-0.9
COc1ccccc1-c1nnc2sc(COc3ccccc3)nn12,-1.1,35.0,1.4,-0.4,6.6
O=C(c1ccncc1)N1CCN(c2cccc(C(F)(F)F)c2)CC1,1.3,28.2,-2.3,-4.5,-4.7
